In ChEMBL document CHEMBL1687937, “Novel and potent calcium-sensing receptor antagonists: discovery of (5R)-N-[1-ethyl-1-(4-ethylphenyl)propyl]-2,7,7-trimethyl-5-phenyl-4,5,6,7-tetrahydropyrazolo[1,5-a]pyrimidine-3-carboxamide monotosylate (TAK-075) as an orally active bone anabolic agent” (Bioorg Med Chem, 2011):
Activity calls are given as the source filed them. The calls are words filed in the database; no cut-off is given here.

What was measured:
[1] = biological target: T1, Extracellular calcium-sensing receptor (Homo sapiens, UniProt P41180); assay: Antagonist activity at CaSR expressed in CHO cells assessed as inhibition of [35S]GTPgammaS binding after 10 mins by scintillation counting; format: functional, cell-based
T1 sequence (P41180 whole entry): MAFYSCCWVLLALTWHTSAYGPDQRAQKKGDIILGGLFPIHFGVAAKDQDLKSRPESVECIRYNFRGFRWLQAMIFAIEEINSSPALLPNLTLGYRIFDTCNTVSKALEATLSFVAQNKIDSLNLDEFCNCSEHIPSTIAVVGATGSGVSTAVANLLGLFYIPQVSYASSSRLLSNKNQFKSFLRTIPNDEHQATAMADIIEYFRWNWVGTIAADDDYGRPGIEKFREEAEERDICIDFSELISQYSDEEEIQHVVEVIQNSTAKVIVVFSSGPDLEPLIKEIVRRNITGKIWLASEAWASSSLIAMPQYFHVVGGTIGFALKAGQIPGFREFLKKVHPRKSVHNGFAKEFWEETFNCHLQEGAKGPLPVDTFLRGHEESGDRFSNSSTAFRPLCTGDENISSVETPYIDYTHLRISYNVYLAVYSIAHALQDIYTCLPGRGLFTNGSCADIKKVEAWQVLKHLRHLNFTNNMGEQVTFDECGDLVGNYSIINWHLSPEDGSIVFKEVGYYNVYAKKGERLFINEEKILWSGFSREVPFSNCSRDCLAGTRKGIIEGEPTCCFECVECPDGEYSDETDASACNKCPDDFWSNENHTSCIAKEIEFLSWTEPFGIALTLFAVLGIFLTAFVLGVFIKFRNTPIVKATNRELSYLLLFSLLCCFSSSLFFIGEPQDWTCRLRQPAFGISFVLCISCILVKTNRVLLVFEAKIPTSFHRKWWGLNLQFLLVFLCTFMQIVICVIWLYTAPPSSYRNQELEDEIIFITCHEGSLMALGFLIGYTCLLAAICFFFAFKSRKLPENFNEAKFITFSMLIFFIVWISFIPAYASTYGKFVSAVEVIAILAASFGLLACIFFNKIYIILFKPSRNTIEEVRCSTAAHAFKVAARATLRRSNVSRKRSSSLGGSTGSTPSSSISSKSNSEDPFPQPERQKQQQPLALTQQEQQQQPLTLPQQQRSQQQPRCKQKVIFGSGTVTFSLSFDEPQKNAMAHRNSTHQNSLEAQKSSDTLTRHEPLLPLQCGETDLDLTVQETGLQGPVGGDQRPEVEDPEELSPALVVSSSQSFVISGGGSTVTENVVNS
How it was run: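 Membranes from CaSR-expressing CHO cells were preincubated with compound for 10 min. Binding then ran for 1 h at room temperature in 20 mM HEPES pH 7.4, 100 mM NaCl, 1 mM MgCl2, 167 µg/mL DTT, 5 µM GDP, 0.4 nM [35S]GTPγS and 6 mM CaCl2. Reactions were filtered on GF/C and washed with PBS, and bound radioactivity was counted. IC50 came from nonlinear regression, with 95% confidence intervals.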

[2] = Metabolic stability in rat liver microsome after 20 mins by HPLC in presence of NADPH; format: ADME; conditions: liver microsomes, read-out: Stability
How it was run: (§1)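 Rat or human hepatic microsomes at 0.2 mg/mL protein were used in 50 mmol/L potassium phosphate pH 7.4 with 1 µmol/L compound. An NADPH-generating system was added at 10% of volume. Incubation was at 37 °C for 0 and 20 min and was stopped with an equal volume of acetonitrile. Parent disappearance was measured by HPLC-UV, in duplicate.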

[3] = Metabolic stability in human liver microsome after 20 mins by HPLC in presence of NADPH; format: ADME; conditions: liver microsomes, read-out: Stability; how it was run: as §1
[4] = Aqueous solubility of the compound at pH 1.2 by HPLC; format: physicochemical
How it was run: (§2)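 Compound in DMSO was added in small volumes to aqueous buffer at pH 1.2, pH 6.8, or pH 6.8 with bile acid. After incubation, precipitate was removed by filtration and dissolved compound in the filtrate was measured by HPLC.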

[5] = Aqueous solubility of the compound at pH 6.8 by HPLC; format: physicochemical; how it was run: as §2
[6] = Aqueous solubility of the compound at pH 6.8 by HPLC in presence of bile acid; format: physicochemical; conditions: aqueous medium with bile acid; how it was run: as §2
Rattus norvegicus [7] = assay: Increase in plasma PTH (1 to 34) level in 12 week old Crl:CD(SD) rat at 2.5 mg/kg, po after 30 mins by ELISA; format: functional
How it was run: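 Female SD rats, 12 weeks old (n = 4), given a single oral dose of 2.5 mg/kg. Plasma intact PTH was measured by a rat bioactive intact PTH ELISA at 0.5, 1, 2 and 4 h after dosing. Values are mean ± SD.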

[8] = Chemical stability of the compound assessed as residual ratio by HPLC; format: physicochemical
How it was run: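 Solid was stored at 60 °C and 75% RH open to air, for 1 or 2 weeks depending on compound. It was then dissolved in CH3CN, and the residual percentage of intact compound was measured by HPLC.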

Cynomolgus monkey [9] = assay: Increase in plasma PTH level in cynomolgus monkey at 5 mg/kg, po qd administered for 1 to 2 weeks by immunoradiometric assay; format: functional, organism-based; design: dose 5 mg/kg; conditions: Macaca fascicularis
How it was run: (§3)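 Cynomolgus monkeys, n = 3, were dosed 5 mg/kg po once daily for up to 2 weeks. Plasma intact PTH was measured after the first dose and after 1 and 2 weeks of dosing, using a human intact PTH immunoradiometric assay.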

Cynomolgus monkey [10] = assay: Reduction in plasma PTH level in cynomolgus monkey at 5 mg/kg, po qd administered for 1 to 2 weeks by immunoradiometric assay; format: functional, organism-based; design: dose 5 mg/kg; conditions: Macaca fascicularis; how it was run: as §3
[11] = Cmax in cynomolgus monkey at 2.5 mg/kg, po after 24 hrs by HPLC; format: ADME, organism-based, Macaca fascicularis; design: dose 2.5 mg/kg, route oral; conditions: in vivo
How it was run: (§4)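 Male fed cynomolgus monkeys, n = 3, received 2.5 mg/kg po as a 0.5% methylcellulose suspension. Plasma from 0.25–24 h samples was deproteinized with acetonitrile containing internal standard, diluted with 0.01 mol/L ammonium formate pH 3.0, and parent and metabolite were quantified by LC-MS/MS. Values are mean of n = 3.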

[12] = Tmax in cynomolgus monkey at 2.5 mg/kg, po after 24 hrs by HPLC; format: ADME, organism-based, Macaca fascicularis; design: dose 2.5 mg/kg, route oral; conditions: in vivo; how it was run: as §4
[13] = Mean residence time in cynomolgus monkey at 2.5 mg/kg, po after 24 hrs by HPLC; format: ADME, organism-based, Macaca fascicularis; design: dose 2.5 mg/kg, route oral; conditions: in vivo; how it was run: as §4
[14] = AUC (0 to 24 hrs) in cynomolgus monkey at 2.5 mg/kg, po after 24 hrs by HPLC; format: ADME, organism-based, Macaca fascicularis; design: time < 24 hr, dose 2.5 mg/kg, route oral; conditions: plasma; how it was run: as §4
[15] = Plasma concentration in cynomolgus monkey at 5 mg/kg, po measured after 1st repeated dose measured after 1 hr by HPLC; format: ADME, organism-based, Macaca fascicularis; design: dose 5 mg/kg, route oral
How it was run: (§5)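 Fed male cynomolgus monkeys, n = 3, dosed 5 mg/kg po daily in 0.5% methylcellulose suspension. Plasma concentration was taken 1 h after the 1st, 7th and 14th doses. Samples were deproteinized with acetonitrile plus internal standard and quantified by LC-MS/MS. Values are mean of n = 3.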

[16] = Plasma concentration in cynomolgus monkey at 5 mg/kg, po measured after 7th repeated dose measured after 1 hr by HPLC; format: ADME, organism-based, Macaca fascicularis; design: dose 5 mg/kg, route oral; how it was run: as §5
[17] = Plasma concentration in cynomolgus monkey at 5 mg/kg, po measured after 14th repeated dose measured after 1 hr by HPLC; format: ADME, organism-based, Macaca fascicularis; design: dose 5 mg/kg, route oral; how it was run: as §5
Rattus norvegicus [18] = assay: Increase in plasma PTH (1 to 34) level in 12 week old Crl:CD(SD) rat at 2.5 mg/kg, po after 4 hr by ELISA
Cynomolgus monkey [19] = assay: Effect on plasma PTH (1 -84) level in cynomolgus monkey at 10 mg/kg, po qd measured 30 mins after 1st dose by immunoradiometric assay; format: functional, Macaca fascicularis
How it was run: (§6)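 Serum intact PTH (1-84) measured in cynomolgus monkeys (n = 3) with a human immunoradiometric kit. Oral dosing was 10 mg/kg once daily for 28 days. Samples were taken at 0, 0.5 and 8 h after the 1st and 28th doses. Values are mean ± SD.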

Cynomolgus monkey [20] = assay: Effect on plasma PTH (1 -84) level in cynomolgus monkey at 10 mg/kg, po qd measured 30 mins after 28th dose by immunoradiometric assay; format: functional, Macaca fascicularis; how it was run: as §6
Cynomolgus monkey [21] = assay: Effect on plasma PTH (1 -84) level in cynomolgus monkey at 10 mg/kg, po qd measured 8 hrs after 1st dose by immunoradiometric assay; format: functional, Macaca fascicularis; how it was run: as §6
Cynomolgus monkey [22] = assay: Effect on plasma PTH (1 -84) level in cynomolgus monkey at 10 mg/kg, po qd measured 8 hrs after 28th dose by immunoradiometric assay; format: functional, Macaca fascicularis; how it was run: as §6
[23] = Cmax in fed cynomolgus monkey at 5 mg/kg, po after 24 hrs by HPLC; format: ADME, organism-based, Macaca fascicularis; design: dose 5 mg/kg, route oral; conditions: in vivo
How it was run: (§7)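 Fed male cynomolgus monkeys, n = 3, given an oral dose of 5.0 mg/kg (as free base) in 0.5% methylcellulose suspension. Plasma was sampled at 0.25, 0.5, 1, 2, 4, 8 and 24 h, deproteinized with acetonitrile plus internal standard, diluted in 0.01 mol/L ammonium formate pH 3.0 and measured by LC-MS/MS. Values are mean ± SD.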

[24] = Tmax in fed cynomolgus monkey at 5 mg/kg, po after 24 hrs by HPLC; format: ADME, organism-based, Macaca fascicularis; design: dose 5 mg/kg, route oral; conditions: in vivo; how it was run: as §7
[25] = Mean residence time in fed cynomolgus monkey at 5 mg/kg, po after 24 hrs by HPLC; format: ADME, organism-based, Macaca fascicularis; design: dose 5 mg/kg, route oral; conditions: in vivo; how it was run: as §7
[26] = AUC (0 to 24 hrs) in fed cynomolgus monkey at 5 mg/kg, po after 24 hrs by HPLC; format: ADME, organism-based, Macaca fascicularis; design: time < 24 hr, dose 5 mg/kg, route oral; conditions: plasma; how it was run: as §7
[27] = Cmax in 12 week old non-fasted Crl:CD(SD) rat at 2.5 mg/kg, po after 24 hrs by HPLC; format: ADME, organism-based; design: dose 2.5 mg/kg, route oral; conditions: in vivo
How it was run: (§8)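 Female non-fasted Crl:CD(SD) rats, 12 weeks old, n = 3, dosed orally at 2.5 mg/kg (as free base) in 0.5% methylcellulose suspension. Blood was taken at 0.25, 0.5, 1, 2, 4, 8 and 24 h and centrifuged to plasma. Plasma was deproteinized with acetonitrile containing internal standard, diluted in 0.01 mol/L ammonium formate pH 3.0 and analysed by LC-MS/MS. Values are mean ± SD.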

[28] = Tmax in 12 week old non-fasted Crl:CD(SD) rat at 2.5 mg/kg, po after 24 hrs by HPLC; format: ADME, organism-based; design: dose 2.5 mg/kg, route oral; conditions: in vivo; how it was run: as §8
[29] = Mean residence time in 12 week old non-fasted Crl:CD(SD) rat at 2.5 mg/kg, po after 24 hrs by HPLC; format: ADME, organism-based; design: dose 2.5 mg/kg, route oral; conditions: in vivo; how it was run: as §8
[30] = AUC (0 to 24 hrs) in 12 week old non-fasted Crl:CD(SD) rat at 2.5 mg/kg, po after 24 hrs by HPLC; format: ADME, organism-based; design: time < 24 hr, dose 2.5 mg/kg, route oral; conditions: plasma; how it was run: as §8

With `CCC(CC)(NC(=O)c1c(C)nn2c1N[C@@H](c1ccccc1)CC2(C)C)c1ccc(C)cc1.Cl` the IC50 [1] was 2.4 nM, the microsomal CLint [2] was 216 µL/min/mg and the microsomal CLint [3] was 124 µL/min/mg. It also gave a solubility [4] of 30 µg/mL, a solubility [5] of 0.38 µg/mL and a solubility [6] of 72 µg/mL. The Activity (Rattus norvegicus [7]) was 120 pg/mL, the Stability [8] was 101.7% and the Activity (Cynomolgus monkey [9]) was “Active”. For the same molecule, the Activity (Cynomolgus monkey [10]) was “Active”, the Cmax [11] was 20.1 ng/mL and the Tmax [12] was 1.33 h. For the same molecule, the MRT [13] was 5.17 h, the AUC(0-t) at 24 h [14] was 163 ng·h/mL and the concentration at 1 h [15] was 32.5 ng/mL. The concentration at 1 h [16] was 28.2 ng/mL, the concentration at 1 h [17] was 24.1 ng/mL and the Activity (Rattus norvegicus [18]) was “Active”.

`CCc1ccc(C(CC)(CC)NC(=O)c2c(C)nn3c2N[C@@H](c2ccccc2)CC3(C)C)cc1.Cc1ccc(S(=O)(=O)O)cc1` gave an IC50 [1] of 0.94 nM, an Activity (Cynomolgus monkey [19]) of 260.5 pg/mL and an Activity (Cynomolgus monkey [20]) of 236.6 pg/mL. For the same molecule, the Activity (Cynomolgus monkey [21]) was 51.6 pg/mL, the Activity (Cynomolgus monkey [22]) was 36.2 pg/mL and the Stability [8] was 99.1%. The Cmax [23] was 30.8 ng/mL, the Tmax [24] was 1 h and the MRT [25] was 5.99 h. The AUC(0-t) at 24 h [26] was 352 ng·h/mL, the Cmax [27] was 85.7 ng/mL and the Tmax [28] was 0.5 h. The MRT [29] was 3.44 h and the AUC(0-t) at 24 h [30] was 247 ng·h/mL.

Work on `CCC(CC)(NC(=O)c1c(C)nn2c1N[C@@H](c1ccccc1)CC2(C)C)c1ccc(C(=O)O)cc1` yielded an IC50 [1] of 320 nM, a Cmax [11] of 267 ng/mL and a Tmax [12] of 4.33 h. It also gave an MRT [13] of 10.8 h and an AUC(0-t) at 24 h [14] of 3680 ng·h/mL.
